Data on two compounds can be found in ChEMBL document CHEMBL1250528 (J Med Chem, 2010).

Data set [1] in a line: Permeability of the compound in human Caco-2 cells. It counts as ADME, cell-based. As to conditions: read-out: permeability. For orientation: Caco-2 monolayers are a common model of the intestinal barrier.
Data set [2] can be described thus: Half life in Sprague-Dawley rat at 2.5 mg/kg, iv and 10 mg/kg, po. The conditions noted are these: in vivo. It counts as ADME, organism-based. The procedure, abridged: (§1)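 Male Sprague-Dawley rats (250-300 g), fasted overnight. IV bolus 2.5 mg/kg in 25% NMP/33% PEG 400/9% PG/33% water; oral gavage 10 mg/kg in PEG 400. Blood sampled at 0.05 (iv only), 0.25, 0.5, 1, 3, 6, 8 and 24 h post dose; composite profile. Plasma stored at -20 °C, then analysed by LC/MS/MS.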

Data set [3] can be described thus: AUC (0 to 8 hrs) in BALB/c mouse at 5 mg/kg, iv and 10 mg/kg, po. Type of data set: ADME, organism-based. The conditions noted are these: plasma. The procedure, abridged:
(§2)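 Male BALB/c mice (20-25 g), fasted overnight. IV bolus 5 mg/kg in 20% NMP/35% PEG 400/10% PG/35% water; oral gavage 10 mg/kg in PEG 400. Retro-orbital blood at 0.05 (iv only), 0.25, 0.5, 1, 3, 6, 8 and 24 h; three mice per time point, giving a composite profile. Plasma analysed by LC/MS/MS.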

The test system of data set [4] is Liver microsomes. The data set can be described thus: Metabolic stability in human liver microsomes assessed as metabolic rate. Type of data set: ADME, Microsome. On the technique in general: Liver microsomes are a subcellular fraction often used to study metabolism.
The nature of data set [5]: Half life in BALB/c mouse at 5 mg/kg, iv and 10 mg/kg, po. Type of data set: ADME, organism-based. As to conditions: in vivo. The method, boiled down: as §2
Data set [6] can be described thus: Volume of distribution at steady state in Sprague-Dawley rat at 2.5 mg/kg, iv and 10 mg/kg, po. Type of data set: ADME, organism-based. As to conditions: in vivo, read-out: Vdss. The procedure, abridged:
as §1

The nature of data set [7]: Volume of distribution at steady state in BALB/c mouse at 5 mg/kg, iv and 10 mg/kg, po. The conditions noted are these: in vivo, read-out: Vdss. Type of data set: ADME, organism-based. The procedure, abridged:
as §2

Data set [8] can be described thus: Clearance in Sprague-Dawley rat at 2.5 mg/kg, iv and 10 mg/kg, po. It counts as ADME, organism-based. The conditions noted are these: in vivo. The procedure, abridged:
as §1

A short description of data set [9]: Tmax in BALB/c mouse at 5 mg/kg, iv and 10 mg/kg, po. Type of data set: ADME, organism-based. The conditions noted are these: in vivo. The procedure, abridged: as §2
The nature of data set [10]: Tmax in Sprague-Dawley rat at 2.5 mg/kg, iv and 10 mg/kg, po. As to conditions: in vivo. It counts as ADME, organism-based. The method, boiled down:
as §1

The subject of data set [11] is Hepatocyte. The data set can be described thus: Metabolic stability in rat hepatocytes assessed as metabolic rate per million cells. Type of data set: ADME, cell-based.
Data set [12] can be described thus: Oral bioavailability in BALB/c mouse at 10 mg/kg. It counts as ADME, organism-based. The conditions noted are these: in vivo. The method, boiled down:
as §2

The nature of data set [13]: Mean residence time in BALB/c mouse at 5 mg/kg, iv and 10 mg/kg, po. It counts as ADME, organism-based. As to conditions: in vivo. The procedure, abridged: as §2
Data set [14] in a line: Oral bioavailability in Sprague-Dawley rat at 10 mg/kg. It counts as ADME, organism-based. As to conditions: in vivo. The method, boiled down: as §1
A short description of data set [15]: Mean residence time in Sprague-Dawley rat at 2.5 mg/kg, iv and 10 mg/kg, po. Type of data set: ADME, organism-based. The conditions noted are these: in vivo. The method, boiled down:
as §1

The nature of data set [16]: Clearance in BALB/c mouse at 5 mg/kg, iv and 10 mg/kg, po. It counts as ADME, organism-based. As to conditions: in vivo. The procedure, abridged:
as §2

Data set [17] in a line: AUC (0 to 24 hrs) in Sprague-Dawley rat at 2.5 mg/kg, iv and 10 mg/kg, po. Type of data set: ADME, organism-based. The conditions noted are these: plasma. The procedure, abridged:
as §1

Data set [18] can be described thus: Cmax in BALB/c mouse at 5 mg/kg, iv and 10 mg/kg, po. Type of data set: ADME, organism-based. The conditions noted are these: in vivo. The method, boiled down:
as §2

Data set [19] can be described thus: Metabolic stability in mouse hepatocytes assessed as metabolic rate per million cells. It counts as ADME, cell-based, Hepatocyte.
Data set [20] in a line: Cmax in Sprague-Dawley rat at 2.5 mg/kg, iv and 10 mg/kg, po. Type of data set: ADME, organism-based. The conditions noted are these: in vivo. The procedure, abridged:
as §1

Data set [21] has as its system Liver microsomes. The data set can be described thus: Metabolic stability in rat liver microsomes assessed as metabolic rate. It counts as ADME, Microsome.
Data set [22] in a line: Metabolic stability in mouse liver microsomes assessed as metabolic rate. Type of data set: ADME, Microsome.
Data set [23] concerns Hepatocyte. The data set can be described thus: Metabolic stability in human hepatocytes assessed as metabolic rate per million cells. Type of data set: ADME, cell-based.

`CCNC(=O)c1cn2ncnc(Nc3cc(C(=O)NOC)ccc3C)c2c1C`: in data set [1], the Papp worked out at 0.5 ×10⁻⁶ cm/s.
As for `CCCNC(=O)c1cn2ncnc(Nc3cc(C(=O)NC4CC4)ccc3C)c2c1C` [BMS-582949], the results for the half-life in data set [2] and in data set [5] were 4 h and 2.6 h, respectively. Moreover, the AUC(0-t) – broadly, exposure summed from dosing to a finite time, without extrapolation to infinity – in data set [3] is 75.5 µM·h; in data set [17] it was 45.4 µM·h. Further, the Stability in the data set with Liver microsomes [4] came to 0.013 nmol/min/mg; in the data set with Hepatocyte [11] it was 0.015 nmol/min/million cells; in data set [19] it was 0.006 nmol/min/million cells; in the data set with Liver microsomes [21], 0.008 nmol/min/mg; in data set [22], 0.011 nmol/min/mg; in the data set with Hepatocyte [23] it was 0.015 nmol/min/million cells. Moreover, the results for the Vd in data set [6] and in [7] were 1.1 L/kg and 0.9 L/kg, respectively. Further, the clearance in [8] worked out at 5.4 mL/min/kg; in [16] it was 4.4 mL/min/kg. Moreover, the time of peak concentration (Tmax) (as a rule, the time from dosing to the highest level) in data set [9] stood at 1 h; in data set [10] it was 1.5 h. The figures for the bioavailability in data set [12] and in data set [14] were 90% and 60%, respectively. Moreover, the MRT (as a rule, the average time that molecules of a dose stay in the body) in data set [13] was determined as 3.3 h; in data set [15], 3.4 h. Moreover, the figures for the Cmax in [18] and in [20] were 15.3 µM and 7 µM, respectively. Moreover, the Papp in data set [1] worked out at 9.1 ×10⁻⁶ cm/s.
